# Screens (PubChem BioAssay)
# An excerpt weighted towards active compounds, which were near 1.7% of everything screened.
# APJ antagonist = antagonists of human apelin receptor APJ, primary screen, CHO-K1 cells, beta-arrestin complementation, luminescence; P35414; inhibition, % at 20 µM; actives 0.32% (n = 330,000); AID 2521, 2010;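 active = inhibition above about 40% at 20 µM, limit read from the data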;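 also: cells challenged with 10 nM apelin-13 agonist together with compound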
# PfGluPho inh = PfG6PD enzyme inhibitors, primary screen, biochemical, fluorescence intensity, uHTS; glucose-6-phosphate dehydrogenase-6-phosphogluconolactonase (Plasmodium falciparum 3D7); PfGluPho enzyme, NADPH resazurin-diaphorase fluorescence; inhibition, % at 20 µM; actives 0.78% (n = 350,000);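 active = inhibition reaching at least a set limit at 20 µM in the primary screen, cut at about 59% in these data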
# CCR6 antagonist = CCR6 receptor antagonists, primary screen, cell-based, CHO-K1, luminescence, beta-arrestin, uHTS | CHO-K1 CCR6 PathHunter beta-arrestin, CCL20-stimulated | C-C chemokine receptor type 6 (Homo sapiens), P51684 | AID 493098, 2011 | actives 0.49% (n = 340,000) | inhibition, % at 20 µM;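 active = compounds whose inhibition of the agonist-driven luminescence signal at 20 µM reaches about 50%, limit read from the data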;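 also: cells stimulated with CCL20 at 14 nM final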
# B2AR ag = beta2AR agonists driving receptor internalization, primary screen, cell-based, FAP fluorogen, flow cytometry | Am2.2-beta2AR cells | response, % (concentration not given with the values) | actives 0.43% (n = 340,000);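 active = response above a set limit, near 3 SD of response in nonfluorescent compounds, cut at about 42% in these data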
# Target sequence (P07550 whole entry, looked up): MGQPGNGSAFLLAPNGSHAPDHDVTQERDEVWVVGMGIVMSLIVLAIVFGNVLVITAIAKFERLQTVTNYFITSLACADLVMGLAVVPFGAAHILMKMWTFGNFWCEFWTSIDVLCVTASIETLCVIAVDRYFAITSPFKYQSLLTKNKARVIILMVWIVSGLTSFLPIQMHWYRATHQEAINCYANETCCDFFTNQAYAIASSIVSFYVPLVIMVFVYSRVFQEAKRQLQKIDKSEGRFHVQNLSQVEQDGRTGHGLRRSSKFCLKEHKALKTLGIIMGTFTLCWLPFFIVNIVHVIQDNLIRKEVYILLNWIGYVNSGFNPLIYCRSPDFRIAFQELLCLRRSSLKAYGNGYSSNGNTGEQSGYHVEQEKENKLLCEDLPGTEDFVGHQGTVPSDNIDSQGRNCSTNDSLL
# CXCR6 block = CXCR6 receptor inhibitors, primary screen, cell-based, beta-arrestin, luminescence, CHO-K1 PathHunter, 1536-well; actives 0.36% (n = 360,000); C-X-C chemokine receptor type 6 (Homo sapiens), O00574; inhibition, % at 20 µM; in the data active = inhibition above about 34%, passing the limit was not always enough;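 also: antagonist mode with CXCL16 agonist at 10 nM final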
# APJ ag = agonists of human apelin receptor APJ, primary screen, CHO-K1 cells, PathHunter beta-arrestin, luminescence; P35414; 0% DMSO wells, 100% apelin; activation, % at 20 µM; actives 0.11% (n = 330,000); AID 2520, 2010;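 active = activation more than six SD over the plate average, tested at 20 µM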
#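 Assay system – PathHunter CHO-K1 APJ (AGTRL-1) beta-arrestin reporter cells · Compound – one dose, 20 µM compound, 1% DMSO · Timing – compound 90 min 25 °C, reagent 1 h · Measured by – luminescence from split beta-galactosidase complementation, Galacton Star/Emerald II substrate · Measure – beta-arrestin recruitment to APJ as agonist activity, luminescent signal · Benchmarks – DMSO vs Apelin-13 10 nM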
# APJ antag confirm = APJ antagonists blocking beta-arrestin recruitment, confirmation, cell-based, luminescence, single concentration, uHTS hits. shares compounds with APJ antagonist. antagonist mode. inhibition, % at 20 µM. actives 66% (n = 950); in the data active = inhibition above about 50%
# CXCR6 confirm = CXCR6 receptor antagonists, confirmation, cell-based, single concentration, beta-arrestin, luminescence. actives 65% (n = 700). CHO-K1 CXCR6 PathHunter beta-arrestin. shares compounds with CXCR6 block. AID 602409, 2012. inhibition, % at 20 µM;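 active = mean inhibition over four retests above 40%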;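 also: receptor stimulated with 10 nM CXCL16 agonist; beta-galactosidase fragment complementation upon beta-arrestin recruitment to receptor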
# A number is an active result; – = inactive; · = not tested or not shown.
SMILES,APJ antagonist,PfGluPho inh,CCR6 antagonist,B2AR ag,CXCR6 block,APJ ag,APJ antag confirm,CXCR6 confirm
O=C1C(Cc2ccccc2)Nc2ncnc(N3CCN(c4ccccc4)CC3)c2N1Cc1ccc(Br)cc1 (stereo unspecified),82,–,87,–,74,–,118,79
Fc1ccc(NC(=S)Nc2nccs2)cc1,46,–,–,–,53,–,62,78
CCCCCCCCCCCCCCCC(O)C[N+](C)(C)CCO (stereo unspecified),·,–,–,–,–,·,·,·
CCN(CC)C(=N)/C(C#N)=N/Nc1ccccc1,–,–,–,–,–,–,·,·
NC(=O)c1ccccc1NCC(=O)c1ccc(Cl)cc1,101.4,–,105.0,–,80.1,–,136.4,46.1
Cc1ccc(CN2C(=O)C(Cc3ccccc3)Nc3ncnc(N4CCN(c5ccccc5)CC4)c32)cc1 (stereo unspecified),74,–,80,–,74,–,111,72
Oc1cccc2ccc(/C=C/c3c(F)cccc3Cl)nc12,43.8,–,55.6,–,47.0,–,–,58.2
COc1ccc(Cl)cc1S(=O)(=O)N1CCN=C1Cc1ccccc1,–,–,–,–,–,–,·,·
O=C(N/N=C/c1ccc(-c2cccc([N+](=O)[O-])c2)o1)c1cccs1,–,–,–,–,–,–,·,·
COc1cccc(N2CCN(C(=O)c3ccc(Cl)c(S(=O)(=O)N4CCCCCC4)c3)CC2)c1,·,–,·,·,–,·,·,·
C=CC[n+]1c(-c2ccc(Cl)cc2Cl)csc1Nc1c(C)n(C)n(-c2ccccc2)c1=O,53.8,–,81.5,–,64.2,–,87.3,66.0
CC(=O)Nc1cccc(C(=O)N2CCN(S(=O)(=O)Cc3ccccc3)CC2)c1,–,–,–,–,–,–,·,·
CCCOc1cccc(-c2cc(C(=O)N/N=C/c3ccccn3)c3ccccc3n2)c1,48,–,70,–,57,–,54,46
Brc1ccc(NC(c2ccccc2)c2ccncc2)cc1 (stereo unspecified),–,–,–,–,–,–,·,·
Nc1nccc(/C=C/c2c(F)cccc2Cl)n1,–,–,–,–,–,–,·,·
O=C(CSc1ccc([N+](=O)[O-])cc1)OCC(=O)N1CCCC1=O,–,–,–,–,–,–,·,·
COc1ccccc1C(=O)NNC(=S)NC(=O)c1cccs1,42.2,·,·,–,53.1,–,68.3,58.3
CC(C)[C@H](NC(=O)N1c2ccccc2NC(=O)[C@@H]1C(C)C)C(=O)N1CCC(C(=O)O)CC1,–,–,–,–,–,–,·,·
Cc1ccc(N(CCC(=O)N2CCOCC2)S(=O)(=O)c2ccccc2)cc1,–,–,–,–,–,–,·,·
CCNc1nc(C)nc2c1cnn2C,·,–,–,–,–,·,·,·
COc1cccc(CNC(=O)C2(C)CCCCN2C)c1 (stereo unspecified),·,·,·,·,–,·,·,·
O=C1c2cccc3c([N+](=O)[O-])ccc(c23)C(=O)N1c1ccc(Cl)cn1,48.8,–,76.2,–,53.6,–,82.9,41.7
Cc1ccc(CS(=O)(=O)c2ncc(Cl)c(C(=O)Nc3ccc(OC(F)F)cc3)n2)cc1,42.1,–,71.1,–,75.7,–,51.8,67.3
C/C(=N\NC(=S)NCc1ccccc1)c1ccccc1,–,–,–,–,–,–,·,·
O=C(NNc1c(F)c(F)cc(F)c1F)c1ccc(Cl)nc1,–,–,–,–,–,–,·,·
CCn1c(=O)c([N+](=O)[O-])c(Cl)c2ccccc21,93.9,–,100.0,77.0,102.0,–,101.6,95.8
